Measurements: ChEMBL document CHEMBL4190206, “Neoclerodane Diterpenoids from Reehal Fatima, Teucrium yemense” (J Nat Prod, 2017)
Activity calls are given as the source filed them. No cut-off for these calls is given here.

Assays:
Pseudomonas aeruginosa = test: Antimicrobial activity against Pseudomonas aeruginosa assessed as inhibition of microbial growth at 0.03125 to 0.5 mg/ml measured every 20 mins for 24 hrs by spectrophotometry; type: functional, organism-based
Procedure, shortened: (§1)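 Broth microdilution: colony suspensions grown overnight at 37°C with shaking, standardised to McFarland 0.5, inoculated at final 5 × 10^5 cfu mL^-1 into nutrient broth holding serially diluted test solution. Rifampicin (61 µM) as control; untreated wells included. 37°C, 300 rpm shaking, OD600 read every 20 min over 24 h.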

[1] = test system: Mycolicibacterium smegmatis; test: Antimicrobial activity against Mycobacterium smegmatis assessed as inhibition of microbial growth at 0.03125 to 0.5 mg/ml measured every 20 mins for 24 hrs by spectrophotometry; type: functional, organism-based; procedure, shortened: as §1
Schistosoma mansoni [2] = test: Antischistosomal activity against schistosomula larval stage of Schistosoma mansoni assessed as effect on motility at 10 uM after 24 hrs; type: functional, organism-based
Procedure, shortened: (§2)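 24 h cultured, mechanically transformed S. mansoni schistosomula (~120/well) in Basch medium, exposed to compound at 10 µM final (DMSO stock 1.6 mM) in 384-well format; DMSO and auranofin controls, 16 wells each. Incubated 24 h, 37°C, 5% CO2, then high-content imaging scored motility and phenotype.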

Schistosoma mansoni [3] = test: Antischistosomal activity against schistosomula larval stage of Schistosoma mansoni assessed as effect on phenotype at 10 uM after 24 hrs; type: functional, organism-based; procedure, shortened: as §2
Escherichia coli [4] = test: Antimicrobial activity against Escherichia coli assessed as inhibition of microbial growth at 0.03125 to 0.5 mg/ml measured every 20 mins for 24 hrs by spectrophotometry; type: functional, organism-based; procedure, shortened: as §1
HepG2 = test: Cytotoxicity against human HepG2 at <200 uM after 20 hrs by MTT assay; type: cell-based; settings: hepg2, 20 h
Procedure, shortened: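 HepG2 seeded 2.0 × 10^4/well in modified BME with 10% FBS, L-Gln, non-essential amino acids and antibiotic/antimycotic; 24 h at 37°C, 5% CO2 before dosing at 100-0.01 µM final. After 20 h, MTT added for 4 h; formazan dissolved in DMSO:isopropanol (1:1), A570 read. 1% DMSO and 1% Triton X-100 controls; blank-corrected; three data sets.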

Staphylococcus aureus = test: Antimicrobial activity against Staphylococcus aureus assessed as inhibition of microbial growth at 0.03125 to 0.5 mg/ml measured every 20 mins for 24 hrs by spectrophotometry; type: functional, organism-based; procedure, shortened: as §1
Candida albicans = test: Antimicrobial activity against Candida albicans assessed as inhibition of microbial growth at 0.03125 to 0.5 mg/ml measured every 20 mins for 24 hrs by spectrophotometry; type: functional, organism-based; procedure, shortened: as §1
Escherichia coli [5] = test: Growth stimulation of Escherichia coli at >100 uM measured every 20 mins for 24 hrs by spectrophotometry; type: organism-based
Procedure, shortened: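 E. coli in nutrient broth with serially diluted compound, final inoculum 5 × 10^5 cfu mL^-1. Incubated 37°C with 300 rpm shaking, OD600 read every 20 min for 24 h. Data given as OD600 percentage of no-drug control wells, mean ± error.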

SMILES: C[C@@H]1C[C@@]2(O)OC[C@]3(O)[C@H]2[C@H](CC[C@@H]3O)[C@@]12C[C@@H](c1ccoc1)OC2=O
- Activity (Pseudomonas aeruginosa): inactive
- Activity [1]: inactive
- Activity (Schistosoma mansoni [2]): inactive
- Activity (Schistosoma mansoni [3]): inactive
- Activity (Escherichia coli [4]): inactive
- Activity (HepG2): Non-Toxic
- Activity (Staphylococcus aureus): inactive
- Activity (Candida albicans): inactive

SMILES: C[C@@H]1C[C@@]2(O)OC[C@@]3(O)[C@@H](O)CC[C@@H]4[C@]1(CC(O)c1ccoc1)C(=O)OC[C@]423 (stereo partly drawn)
- Activity (Pseudomonas aeruginosa): inactive
- Activity [1]: inactive
- Activity (Schistosoma mansoni [2]): inactive
- Activity (Schistosoma mansoni [3]): inactive
- Activity (Escherichia coli [4]): inactive
- Activity (HepG2): Non-Toxic
- Activity (Staphylococcus aureus): inactive
- Activity (Candida albicans): inactive

SMILES: C[C@@H]1C[C@H](O)[C@]23CO[C@](O)(CC[C@@H]2[C@@]12C[C@@H](c1ccoc1)OC2=O)[C@@H]3CO
- Activity (Pseudomonas aeruginosa): inactive
- Activity [1]: inactive
- Activity (Schistosoma mansoni [2]): inactive
- Activity (Schistosoma mansoni [3]): inactive
- Activity (Escherichia coli [4]): inactive
- Activity (HepG2): Non-Toxic
- Activity (Staphylococcus aureus): inactive
- Activity (Candida albicans): inactive

SMILES: C[C@@H]1CC(=O)[C@@H]2[C@H](CC[C@H](O)[C@]2(O)COC(=O)c2ccc(O)cc2)[C@@]12C[C@@H](c1ccoc1)OC2=O
- Activity (Pseudomonas aeruginosa): inactive
- Activity [1]: inactive
- Activity (Schistosoma mansoni [2]): inactive
- Activity (Schistosoma mansoni [3]): inactive
- Activity (Escherichia coli [4]): inactive
- Activity (HepG2): Non-Toxic
- Activity (Staphylococcus aureus): inactive
- Activity (Candida albicans): inactive

SMILES: CC(=O)OC[C@@]12[C@@H]3CC[C@H](O)[C@]1(O)CO[C@]2(O)C[C@@H](C)[C@]31C[C@@H](c2ccoc2)OC1=O
- Activity (Pseudomonas aeruginosa): inactive
- Activity [1]: inactive
- Activity (Schistosoma mansoni [2]): inactive
- Activity (Schistosoma mansoni [3]): inactive
- Activity (Escherichia coli [4]): inactive
- Activity (HepG2): Non-Toxic
- Activity (Staphylococcus aureus): inactive
- Activity (Candida albicans): inactive

SMILES: CC(=O)OC[C@]1(CC(O)c2ccoc2)[C@H](C)C[C@H](O)[C@]2(COC(C)=O)[C@@H]1CC[C@H](O)[C@]21CO1 (stereo partly drawn)
- Activity (Escherichia coli [5]): Dose-dependent effect
- Activity (Pseudomonas aeruginosa): inactive
- Activity [1]: inactive
- Activity (Schistosoma mansoni [2]): inactive
- Activity (Schistosoma mansoni [3]): inactive
- Activity (Escherichia coli [4]): inactive
- Activity (HepG2): Non-Toxic
- Activity (Staphylococcus aureus): inactive
- Activity (Candida albicans): inactive

SMILES: CC(=O)OC[C@]1(CCC2=CC(O)OC2=O)[C@H](C)C[C@H](O)[C@]2(COC(C)=O)[C@@H]1CC[C@H](O)[C@]21CO1 (stereo partly drawn)
- Activity (Escherichia coli [5]): Dose-dependent effect
- Activity (Pseudomonas aeruginosa): inactive
- Activity [1]: inactive
- Activity (Schistosoma mansoni [2]): inactive
- Activity (Schistosoma mansoni [3]): inactive
- Activity (Escherichia coli [4]): inactive
- Activity (HepG2): Non-Toxic
- Activity (Staphylococcus aureus): inactive
- Activity (Candida albicans): inactive
